This is a sample that favours compounds with a hit; in the whole collection about 2.9% have one here.
SIAE primary: blocks human sialic acid acetylesterase; Q9HAT2; hit rate 0.69% among 370,000; SIAE FP-Rh probe binding, fluorescence polarization; AID 1053197; inhibition, % at 9.66 µM;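 active = inhibition above a cutoff: mean of compounds within the control limits plus 3 SD of those, cut at about 17% in these data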;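 note: 0% = plate median of compound wells and 100% = probe without SIAE protein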
PRMT1 inh: PRMT1 (human) inhibition, primary screen; recombinant PRMT1, activity-based probe fluorescence polarization; hit rate 1.3% among 370,000; Q99873; inhibition, % at 2.79 µM;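 active = inhibition above about 21% made by adding two undisclosed values, limit read from the data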
ATG4B inhibitor: inhibitors of human ATG4B cysteine protease; Q9Y4P1; ATG4B cleavage of LC3-PLA2, NBD-HPC fluorescence, 1 h; inhibition, % at 8.33 µM; hit rate 0.51% among 340,000; in the data active = inhibition above about 40%
Target sequence (Q9Y4P1 whole entry, looked up): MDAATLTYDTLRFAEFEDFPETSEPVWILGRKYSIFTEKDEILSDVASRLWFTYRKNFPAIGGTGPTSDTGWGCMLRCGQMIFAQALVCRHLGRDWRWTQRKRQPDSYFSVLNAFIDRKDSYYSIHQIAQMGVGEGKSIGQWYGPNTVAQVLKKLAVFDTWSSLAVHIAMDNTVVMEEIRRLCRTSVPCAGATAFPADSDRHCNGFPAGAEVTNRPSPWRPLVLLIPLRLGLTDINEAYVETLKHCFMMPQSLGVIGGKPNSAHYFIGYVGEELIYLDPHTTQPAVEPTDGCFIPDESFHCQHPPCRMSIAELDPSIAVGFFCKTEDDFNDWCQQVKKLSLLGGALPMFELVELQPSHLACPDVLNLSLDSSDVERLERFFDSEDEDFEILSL
HTRA1 inhibitor: HTRA1 (human) protease inhibition. recombinant HTRA1, FP-rhodamine activity-based probe, fluorescence polarization. inhibition, % at 5.96 µM. hit rate 0.5% among 340,000. Q92743; in the data active = inhibition above about 36%;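 note: 0% = enzyme with DMSO and 100% = wells lacking enzyme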
mABHD4 FP: inhibits mouse alpha/beta hydrolase domain 4; hit rate 0.54% among 370,000; purified mABHD4, FP-Rh probe fluorescence polarization; inhibition, % at 8.92 µM; Q8VD66;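 active = inhibition exceeding the mean over every tested compound plus 3 SD, cut at about 30% in these data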;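 note: 0% = plate median of compound wells and 100% = S159A mutant with DMSO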
Target sequence (Q8VD66 whole entry, looked up, the tested form may be a part): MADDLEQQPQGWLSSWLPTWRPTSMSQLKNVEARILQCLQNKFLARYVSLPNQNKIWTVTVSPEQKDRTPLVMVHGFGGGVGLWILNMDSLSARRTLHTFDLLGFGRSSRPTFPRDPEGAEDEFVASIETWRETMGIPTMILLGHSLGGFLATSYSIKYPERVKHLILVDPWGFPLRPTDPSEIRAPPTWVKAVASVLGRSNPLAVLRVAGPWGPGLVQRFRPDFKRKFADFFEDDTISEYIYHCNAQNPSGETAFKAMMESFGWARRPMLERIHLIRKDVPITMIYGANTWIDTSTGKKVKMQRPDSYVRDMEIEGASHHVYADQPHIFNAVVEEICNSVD
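Assay system: Wild-type mouse ABHD4 protein | Medium: HEPES pH 7.0 buffer, 150 mM NaCl, 0.01% Pluronic F-127 | Incubation: Enzyme–compound pre-incubation 45 min, then probe 60 min, both 25 °C | Technique: Fluorescence polarization with parallel and perpendicular emission, 525/598 nm | Evaluation: % inhibition of FP-Rh probe binding versus controls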
TCR-CD3 inh: inhibitors of human TCR-CD3 interaction; TAMRA-labeled TCR probe fluorescence, biochemical; inhibition, % at 9.4 µM; hit rate 0.37% among 360,000; AID 651800; in the data active = inhibition above about 19%;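 note: recombinant mutant TCR 2C K166C tagged with TAMRA read by polarization; 0% = receptor in buffer alone and 100% = receptor with positive control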
An asterisk follows results filed as active; · = no result given.

SMILES | SIAE primary | PRMT1 inh | ATG4B inhibitor | HTRA1 inhibitor | mABHD4 FP | TCR-CD3 inh
Cc1ccc2nc(-c3ccc(-c4cccc(Cl)c4)cc3)c(NCc3ccccc3)n2c1 | 10.4 | -0.2 | 8.6 | -1.2 | 22.6 | 5.0
Cc1c(C)c(C)c(C(=O)c2ccc(NC(=O)c3ccccc3C(=O)O)cc2)c(C)c1C | -3.7 | -0.8 | 94.0* | -18.6 | -3.8 | -7.7
O=C1CSc2ccc(C(=O)Nc3cccc(S(=O)(=O)Nc4ccc(Br)cc4)c3)cc2N1 | -192.6 | 21.5* | -2.0 | -160.2 | -211.4 | 11.3
COc1ccc(Cc2c(O)nc(SCC(=O)c3ccc(OC)cc3)[nH]c2=O)cc1 | -4.5 | 21.9* | -0.5 | -1.0 | 4.6 | -5.6
O=[N+]([O-])c1ccc(S(=O)Cc2ccccc2)c([N+](=O)[O-])c1 (centres undefined) | 1.7 | 38.2* | 3.1 | 1.6 | 6.9 | 6.0
CCC1=C/C(=C/c2sc3ccccc3[n+]2CC)CC(C)(C)C1 | -0.1 | 36.8* | -2.6 | · | 11.2 | -4.6
Cc1ccc(C(=O)C2CCN(CC(=O)N3CC(C)CC(C)C3)CC2)cc1 (centres undefined) | -0.8 | 0.5 | · | · | 9.2 | ·
CCOC(=O)c1ccc(S(=O)(=O)Nc2nc3cc(S(=O)(=O)NC4=NCCCCC4)ccc3s2)cc1 | -1.1 | 41.0* | -28.5 | -9.9 | -3.1 | -4.0
NC(=O)c1sc2nc(-c3ccccc3)c3c(c2c1N)CCCC3 | 2.5 | 24.7* | 6.6 | -9.3 | 5.5 | 0.4
Cc1ccc(Cn2c(=O)c3c(nc4n3CCN4Cc3ccco3)n(C)c2=O)cc1 | 3.6 | -2.8 | -2.5 | -4.9 | -1.8 | 2.1
Cn1c(SCC(=O)N/N=C/C=C/c2ccco2)nc2ccccc21 | 10.6 | 24.3* | -4.7 | 6.1 | 6.3 | 16.8
O=C(NNC(=O)c1cccc2ccccc12)c1ccc(-c2ccccc2)cc1 | 1.1 | -0.6 | 4.3 | 5.1 | 4.0 | -0.5
CCOc1cc(C=NN2CCN(Cc3ccc(C)cc3)CC2)ccc1O | 14.2 | 5.3 | · | · | 10.6 | ·
N#CC1=C2SCN(Cc3ccco3)CN2C(=O)CC1c1cccc2ccccc12 (centres undefined) | 7.2 | 30.2* | -4.7 | -17.5 | 2.6 | 0.0
O=C(CCc1c[nH]c2ccccc12)N1CCN(c2ccc(O)cc2)CC1 | 4.8 | 22.2* | 0.2 | 5.4 | 14.2 | 1.4
COc1ccc(C2=NN(c3nc(-c4ccccc4)c(CC(=O)O)s3)C(c3ccco3)C2)cc1 (centres undefined) | -25.4 | 22.1* | 8.7 | -31.9 | -7.9 | -4.2
Cc1ccc(C)c(NC(=S)NCCSc2ccc(Cl)cc2)c1 | 0.7 | 0.0 | 15.3 | -34.9 | -11.2 | 0.7
COc1ccc(-c2coc3cc(OC(C)=O)ccc3c2=S)cc1 | 7.6 | 22.2* | -1.8 | 2.4 | -1.4 | 2.6
CCOC(=O)N1CCN(S(=O)(=O)c2ccc(C(=O)NNc3nc4cc(C)cc(C)c4s3)cc2)CC1 | · | · | 2.8 | 49.9* | · | ·
COc1ccccc1C(=O)Nc1ccccc1SC(=O)c1ccccc1OC | -20.9 | 52.4* | 10.8 | -9.7 | -11.8 | 0.5
Cc1ccc(S(=O)(=O)Nc2nc(-c3ccccc3)cs2)cc1 | 0.4 | -0.8 | 1.8 | -4.4 | 1.2 | -5.3
COc1ccc(C(c2c(O)ccc3ccccc23)N2CCOCC2)c(OC)c1 (centres undefined) | -14.3 | 67.4* | -1.3 | -75.7 | -30.4 | 6.3
O=c1oc2cc([N+](=O)[O-])ccc2nc1/C=C(\O)c1cccc(Br)c1 | 5.8 | 14.8 | -2.6 | 3.2 | 39.4* | -10.8
Cc1occc1-c1nnc(SCC(=O)Nc2ccncc2)n1-c1ccccc1 | 1.6 | 12.2 | · | · | 0.6 | ·
Clc1ccc(C[n+]2csc3ccccc32)cc1 | -2.3 | 63.0* | -9.0 | 4.0 | 6.0 | -0.6
SMILES | SIAE primary | PRMT1 inh | ATG4B inhibitor | HTRA1 inhibitor | mABHD4 FP | TCR-CD3 inh
O=C(CCCC1=NS(=O)(=O)c2ccccc2N1)N1CCN(c2ccccc2Cl)CC1 | -1.7 | -3.3 | · | · | 1.2 | ·
COc1cccc(NC(=O)C2CCCN2C(=O)Nc2cccc3c2OCO3)c1 (centres undefined) | 13.9 | -5.1 | · | · | -1.3 | ·
COC(=O)[C@H](Cc1ccccc1)NC(=O)[C@H]1C[C@@]2(N3CCCC3)c3ccccc3N(C(=O)OC(C)(C)C)[C@H]2N1C(=O)OC(C)(C)C | 9.8 | 3.1 | · | · | -0.6 | ·
O=C(O)COc1ccc2c(c1)O/C(=C\c1ccco1)C2=O | -9.4 | 23.9* | 8.0 | 3.6 | 19.0 | 5.8
C=CCn1c(COc2ccc(C)cc2)nnc1SCC(=O)Nc1cc(Cl)cc(Cl)c1 | -1.8 | -7.1 | · | · | -4.9 | ·
CC(=O)OCC1=C(C(=O)O)N2C(=O)C(NC(=O)CCn3nc(C(F)(F)F)c(Br)c3C3CC3)C2SC1 (centres undefined) | 7.3 | 24.5* | -4.6 | 4.3 | 9.2 | -1.2
Cc1cc(N/N=C/c2ccc(N(C)C)cc2)nc(NCc2ccccc2)n1 | 3.3 | 1.4 | -3.1 | · | 15.9 | 5.3
COc1ccc(CN(CC#Cc2ccccc2)Cc2ccccc2)c(OC)c1 | -1.4 | -1.9 | · | · | -8.9 | ·
N#CCNC1CC(=O)N(c2ccc(F)cc2)C1=O (centres undefined) | -3.8 | 22.2* | 2.7 | 2.0 | -0.4 | -3.1
CCOc1ccc(/C=N/NC(=O)c2cc3ccccc3cc2OC)cc1 | -10.3 | -0.3 | 11.0 | -46.2 | -5.5 | 9.4
Cc1ccccc1NCc1nc2ccccc2n1C | 12.4 | 0.7 | 2.0 | 1.2 | 0.2 | 1.5
CCC(=O)NC(c1ccc(OC)cc1)c1c(O)ccc2ccccc12 (centres undefined) | 4.7 | -0.9 | 1.4 | -10.4 | -11.1 | -3.2
CCCC/C=C1/[C@@H](c2ccc(Cl)cc2)N(Cc2ccc3c(c2)OCO3)C2=N[C@@H](c3ccccc3)CC(=O)N21 | -0.7 | 3.0 | · | · | 3.7 | ·
O=C(CSc1nc2c(c(=O)n1-c1ccc(Cl)cc1)SCC2)N1CCCC1 | 0.6 | 0.6 | -5.8 | 3.4 | 0.9 | 1.2
Cc1cccc(N2CCN(C(=O)CCC(=O)N3CC(C)Oc4ccccc43)CC2)c1C (centres undefined) | -4.8 | -3.4 | 9.7 | -2.1 | -0.8 | 20.5*
O=C(COc1ccccc1)NC1C(=O)N2C(C(=O)O)=C(Cl)CSC12 (centres undefined) | 6.0 | 24.1* | 1.4 | 0.1 | 11.0 | 11.1
c1cc(N2CCOCC2)ccc1-c1ccc2nncn2c1 | 2.5 | 3.1 | · | · | 3.9 | 1.0
CC1CCN(C(=O)CCC(=O)N2CC(C)Oc3ccccc32)CC1 (centres undefined) | 2.9 | 1.6 | -1.7 | -0.5 | -13.5 | -3.6
CC(=O)OCC1=C(C(=O)O)N2C(=O)C(NC(=O)CC(C)c3ccccc3)C2SC1 (centres undefined) | 4.7 | 21.9* | -0.7 | 3.6 | 7.7 | -4.8
O=[N+]([O-])c1ccc(Nc2nc(N/N=C/c3cccc(F)c3)nc(N3CCCC3)n2)cc1 | -25.2 | 3.0 | 12.5 | -46.7 | 5.3 | 0.8
CCOC(=O)[C@]12CCCC3=C1N(CCC3)C(=O)[C@@H](CC(=O)N1CCC(c3ccccc3)CC1)C2 | 0.5 | 1.8 | · | · | 6.4 | ·
Cc1nn(Cc2ccc(Cl)cc2Cl)c(C)c1NC(=O)c1ccc(COc2cc(Cl)ccc2Cl)o1 | -14.6 | 8.8 | 0.7 | -41.6 | -9.8 | -3.4
COC(=O)C1CCCN(C(=O)C2CCN(S(=O)(=O)c3cccc4cccnc34)CC2)C1 (centres undefined) | -5.1 | -2.2 | · | · | 1.9 | ·
C/C=C/C=C/C(=O)N1CC2(CC(c3cccc(NC(=O)CCCCC)c3)=NO2)C[C@H]1C(N)=O (some centres undefined) | -5.9 | 21.2* | -9.0 | -4.4 | -5.6 | 4.2
COc1ccccc1NC(=S)c1ccccc1 | 3.6 | 22.7* | -12.8 | 2.0 | -10.9 | -3.4

Assay outcomes (PubChem BioAssay)
